Measurements collected from several papers.
MAPK14: Mitogen-activated protein kinase 14 (MAPK14, Homo sapiens, UniProt Q16539)
MAPK14 T106M: Mitogen-activated protein kinase 14 (MAPK14, Homo sapiens, UniProt Q16539, T106M)

Cc1cc(NC(=O)c2cccc3cc(-c4cccc5[nH]nc(N)c45)ccc23)ccc1F  activity vs control (MAPK14; enzyme activity; inhibitor; 0.1 µM): 85%
Cc1noc([C@H]2C[C@@H](c3ccc(C(F)(F)F)cc3)CN(C(=O)N3CCS(=O)(=O)C3)C2)n1  remaining binding (MAPK14; cell-free assay; competition with immobilised ligand; 1 µM): 79%
CCN(CC)CCNC(=O)c1c(C)[nH]c(/C=C2\C(=O)Nc3ccc(F)cc32)c1C  inhibition (MAPK14 T106M; enzyme activity; inhibitor; 0.3 µM): 5%
Cc1cnc(NC2CCOCC2)nc1-n1cnc(C(=O)NC(CN)c2cc(F)cc(Cl)c2)c1 (centres unmarked)  remaining activity (MAPK14 T106M; enzyme activity; inhibitor; radiometric; 1 µM): 55%
CC(C)c1ccc(NC(=O)c2cccs2)c(-c2nc3ccccc3[nH]c2=O)c1  activity vs control (MAPK14; enzyme activity; inhibitor; 1 µM): 102%
N#CCCc1ccc2c(c1)-c1[nH]c3ccc([N+](=O)[O-])cc3c1CC(=O)N2  remaining signal (MAPK14; cell-free assay; 0.5 µM): 91.8%
Cc1nc(Cc2cccc(C(F)(F)F)c2)sc1-c1ccc(C(N)=O)nc1  remaining binding (MAPK14; cell-free assay; competition with immobilised ligand; 1 µM): 100%
C#Cc1cccc(Nc2ncnc3cc(OCCOC)c(OCCOC)cc23)c1  remaining signal (MAPK14; cell-free assay; 0.5 µM): 95.3%
O=C(Nc1cnn(-c2csc(C(=O)NC3COC3)c2)c1)Nc1c(F)cccc1Cl  remaining activity (MAPK14; enzyme activity; inhibitor; 5 µM): 105%
O=C(NC[C@@H]1[C@H]2CN(C(=O)OCc3cc(C(F)(F)F)cc(C(F)(F)F)c3)C[C@@H]12)c1ccc2[nH]nnc2c1  remaining binding (MAPK14; cell-free assay; competition with immobilised ligand; 1 µM): 100%
c1nc2c(Nc3ccc4c(c3)OCCO4)nc(Nc3ccc4c(c3)OCCO4)nc2[nH]1  activity vs control (MAPK14; enzyme activity; inhibitor; 10 µM): 90%
O=C1NC(c2ccccn2)Sc2ccccc21 (centres unmarked)  remaining binding (MAPK14; cell-free assay; competition with immobilised ligand; 1 µM): 81%
COc1cc(Nc2cnc(C#N)c(O[C@H](C)CN(C)C)n2)ncc1-c1cnn(C)c1  remaining activity (MAPK14; enzyme activity; inhibitor; radiometric; 1 µM): 102%
N#Cc1c(NC(=O)c2cccc3ccccc23)sc2c1CCCC2  remaining signal (MAPK14; cell-free assay; 0.5 µM): 98.1%
CNC(=O)c1cc(Oc2ccc(NC(=O)Nc3ccc(Cl)c(C(F)(F)F)c3)cc2)ccn1  inhibition (MAPK14; enzyme activity; inhibitor; 10 µM): 84%
CSc1nc(-c2ccnc(N[C@@H](C)c3ccccc3)c2)c(-c2ccc(F)cc2)[nH]1 (racemic)  remaining signal (MAPK14; cell-free assay; 0.5 µM): 7.64%
CC(C)(C)c1nc(-c2cccc(NS(=O)(=O)c3c(F)cccc3F)c2F)c(-c2ccnc(N)n2)s1  remaining activity (MAPK14; enzyme activity; inhibitor; radiometric; 1 µM): 111%
c1ccc(CNc2nc(N3CCOc4ccccc43)nc3c2CCCC3)cc1  inhibition (MAPK14; target engagement in cells; inhibitor; chemoproteomics; 20 mM): 6.3%
Cc1ccc(Nc2nccc(N(C)c3ccc4c(C)n(C)nc4c3)n2)cc1S(N)(=O)=O  inhibition (MAPK14 T106M; enzyme activity; inhibitor; 0.3 µM): 4%
COc1ccc2c(c1)O[C@@H](c1ccc(OC)c(OC)c1)C[C@H]2NC(=O)C1(c2ccc3c(c2)OC(F)(F)O3)CC1  remaining binding (MAPK14; cell-free assay; competition with immobilised ligand; 1 µM): 99%
CN(C)C1CCN(CC#Cc2nn(C3CCCC3)c3nc(NCc4ccccc4)ncc23)C1 (centres unmarked)  inhibition (MAPK14; enzyme activity; inhibitor; FRET; 0.1 µM): 8%
Cc1ccc(NC(=O)c2ccc(C)c(C(F)(F)F)c2)cc1C#Cc1nn(C2CCC(O)CC2)c2ncnc(N)c12 (centres unmarked)  remaining signal (MAPK14; cell-free assay; 10 µM): 3%
Nc1ncnc2occ(-c3ccc(NC(=O)Nc4cc(C(F)(F)F)ccc4F)cc3)c12  remaining signal (MAPK14; cell-free assay; inhibitor; 20 µM): 0%
CC(C)(O)c1cncc(-c2nc3ccc(F)cc3n2C2CC2)c1  remaining binding (MAPK14; cell-free assay; competition with immobilised ligand; 1 µM): 100%
CC(C)(C)C(=O)c1sc(NC2CCCCC2)nc1N  remaining activity (MAPK14; enzyme activity; inhibitor; 10 µM): 102%
O=C(NS(=O)(=O)c1ccc(NCC2CCOCC2)c([N+](=O)[O-])c1)c1ccc(N2CCN(Cc3ccc(C(F)(F)F)cc3-c3ccc(Cl)cc3)CC2)cc1Oc1cnc2[nH]ccc2c1  remaining binding (MAPK14; cell-free assay; competition with immobilised ligand; 1 µM): 97%
Cn1c(=O)n(-c2ccc(C(C)(C)C#N)cc2)c2c3cc(-c4cnc5ccccc5c4)ccc3ncc21  remaining activity (MAPK14; enzyme activity; inhibitor; 10 µM): 111%
O=C(N[C@H]1CCCCC/C=C\C2C[C@@]2(C(=O)O)NC(=O)[C@@H]2C[C@@H](Oc3ccncc3)CN2C1=O)OC1CCCC1 (some centres unmarked)  remaining binding (MAPK14; binding; competition with immobilised ligand; 1 µM): 94%
COc1cc(/C=C/C(=O)CC(=O)/C=C/c2ccc(O)c(OC)c2)ccc1O  activity vs control (MAPK14; enzyme activity; inhibitor; 1 µM): 104%
